Key:
[1] = biological target: T1, Protein kinase C, PKC; classical (Rattus norvegicus, UniProt P05696+P68403+P63319); experiment: In vitro inhibition of [32P] incorporation into histones by rat brain partially purified Protein kinase C in the presence of PMA, [Ca2+] and phosphatidylserine.
How it was run: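 Partially purified rat brain PKC activated by PMA, Ca²⁺ and phosphatidylserine. Read-out is inhibition of ³²P incorporation into histones. Some values are extrapolated.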

[2] = biological target: cAMP-dependent protein kinase catalytic subunit alpha (Rattus norvegicus) (UniProt P27791); experiment: In vitro inhibition of cAMP-dependent kinase Protein kinase A isolated from rat brain by 100 uM.
How it was run: (§1)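 PKA catalytic subunit at 4 ng/mL in 20 mM Tris with 10 μM histone, 100 μM dibutyryl-cAMP and 100 μM [³²P]ATP. Percent inhibition measured at 100 μM test compound.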

[3] = biological target: T1, Protein kinase C, PKC; classical; experiment: Inhibition of PMA and [Ca2+] induced 32P incorporation into histones by partially purified rat brain Protein kinase C
How it was run: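 Partially purified rat brain PKC activated by PMA, Ca²⁺ and phosphatidylserine. Read-out is inhibition of ³²P incorporation into histones. IC50 taken from concentration-inhibition curves run up to 100 μM inhibitor. Some values are extrapolated.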

[4] = biological target: cAMP-dependent protein kinase catalytic subunit alpha (Rattus norvegicus) (UniProt P27791); experiment: (§2) Inhibition of cAMP-dependent kinase PKA(Protein kinase A) catalytic subunit at 100 uM; how it was run: as §1
[5] = biological target: cAMP-dependent protein kinase catalytic subunit alpha (Rattus norvegicus) (UniProt P27791); experiment: Inhibition of cAMP-dependent kinase PKA (Protein kinase A) catalytic subunit at 100 uM; how it was run: as §1
[6] = biological target: cAMP-dependent protein kinase catalytic subunit alpha (Rattus norvegicus, UniProt P27791); experiment: as §2
[7] = biological target: T2, Protein kinase C alpha type (Rattus norvegicus, UniProt P05696); experiment: Inhibition of [3H]-phorbol dibutyrate binding to Protein kinase C alpha
[8] = biological target: T2, Protein kinase C alpha type; experiment: Effect of Phosphatidylserine on inhibition of Protein kinase C alpha

Row | SMILES | IC50 [1] [µM] | inhibition [2] [%] | further results
1 | CCCCCCCCCCCCC(=O)N1CCCCC1CNC(=O)CN (configuration not stated) | 51 | 0 | 
2 | CCCCCCCCCCCCCCC(=O)N1CCCCC1CNC(=O)[C@@H](N)CCCCN (some centres not stated) |  |  | IC50 [3]: 38 µM; inhibition [4]: 0%
3 | CCCCCCCCCCCCC(=O)N1CCCCC1CNC(=O)[C@@H](N)CCC(=O)OCc1ccccc1 (some centres not stated) | 92 | 0 | 
4 | CCCCCCCCCCCCC(=O)N1CCCCC1CNC(=O)[C@@H](N)CO (some centres not stated) | 45 | 0 | 
5 | CCCCCCCCCCC(=O)N1CCCCC1CNC(=O)[C@@H](N)CCCCN (some centres not stated) | 299 | 0 | 
6 | CCCCCCCCCCCCCCCC(=O)N1CCCCC1CNC(=O)[C@@H](N)CCCCN (some centres not stated) | 45 | 0 | 
7 | CCCCCCCCC(=O)N1CCCCC1CNC(=O)[C@@H](N)CCCCN (some centres not stated) |  | 0 | 
8 | CCCCCCCCCCCCCC(=O)N1CCCCC1CN (configuration not stated) |  |  | inhibition [5]: 46%; IC50 [3]: 36 µM
9 | CCCCCCCCCCCCC(=O)N1CCCCC1CNC(=O)[C@@H](N)CCC(N)=O (some centres not stated) | 72 | 0 | 
10 | CCCCCCCCCCCCCCCCC(=O)N1CCCCC1CNC(=O)[C@@H](N)CCCCN (some centres not stated) | 46 | 0 | 
11 | CCCCCCCCCCCCC(=O)N1CCCCC1CNC(=O)[C@H](N)CCCCN (some centres not stated) | 34 | 0 | 
12 | CCCCCCCCCCCCC(=O)N1CCCCC1CNC(=O)[C@@H](N)CCSC (some centres not stated) | 159 | 0 | 
13 | CCCCCCCCCCCCCC(=O)N1CCCCC1CNC(=O)[C@@H](N)CCCCN (some centres not stated) | 48 | 0 | 
14 | CCCCCCCCCCCCC(=O)N1CCCCC1CNC(=O)[C@@H](N)CC(C)C (some centres not stated) |  |  | IC50 [3]: 154 µM; inhibition [4]: 0%
15 | CCCCCCCCCCCCC(=O)N1CCCCC1CNC(=O)[C@@H](N)CCC(=O)O (some centres not stated) |  | 0 | 
16 | CCCCCCCCCCCCC(=O)N1CCCCC1CNC(=O)[C@H](C)N (some centres not stated) | 52 | 0 | 
17 | CCCCCCCCCCCCC/C=C/[C@@H](O)[C@@H](N)CO [SPHINGOSINE] | 57 |  | IC50 [6]: 98 µM
18 | CCCCCCCCCCCC(=O)N1CCCCC1CNC(=O)[C@@H](N)CCCCN (some centres not stated) | 102 | 0 | 
19 | CCCCCCCCCCCCC(=O)N1CCCCC1CNC(=O)[C@@H](N)Cc1ncc[nH]1 (some centres not stated) | 60 | 0 | 
20 | CCCCCCCCCCCCC(=O)N1CCCCC1CNC(=O)[C@@H](N)CCCN (some centres not stated) | 23 | 0 | 
21 | CCCCCCCCCCCCCCCCCC(=O)N1CCCCC1CNC(=O)[C@@H](N)CCCCN (some centres not stated) | 36 | 38 | 
22 | CCCCCCCCCCCCC(=O)N1CCCCC1CNC(=O)[C@@H](N)CCCN=C(N)N (some centres not stated) | 72 | 0 | 
23 | CCCCCCC(=O)N1CCCCC1CNC(=O)[C@@H](N)CCCCN (some centres not stated) |  | 0 | 
24 | CCCCCCCCCCCCC(=O)N1CCCCC1CNC(=O)[C@@H](N)CCCCN (some centres not stated) | 20 | 0 | IC50 [7]: 23 µM; Ki [8]: 12 µM

Reference: ChEMBL document CHEMBL1125218, “Substituted 2-(aminomethyl)piperidines: a novel class of selective protein kinase C inhibitors” (J Med Chem, 1991)
